The structures appear in SMILES notation. In brackets after ≈: the same amount, converted by molar mass.

The values that follow come from ChEMBL document CHEMBL1139225, “Metabolism-based identification of a potent thrombin receptor antagonist” (J Med Chem, 2007).

For data set [1], the target named is T1, Proteinase-activated receptor 1 (Homo sapiens, UniProt P25116).
T1 sequence (P25116 whole entry): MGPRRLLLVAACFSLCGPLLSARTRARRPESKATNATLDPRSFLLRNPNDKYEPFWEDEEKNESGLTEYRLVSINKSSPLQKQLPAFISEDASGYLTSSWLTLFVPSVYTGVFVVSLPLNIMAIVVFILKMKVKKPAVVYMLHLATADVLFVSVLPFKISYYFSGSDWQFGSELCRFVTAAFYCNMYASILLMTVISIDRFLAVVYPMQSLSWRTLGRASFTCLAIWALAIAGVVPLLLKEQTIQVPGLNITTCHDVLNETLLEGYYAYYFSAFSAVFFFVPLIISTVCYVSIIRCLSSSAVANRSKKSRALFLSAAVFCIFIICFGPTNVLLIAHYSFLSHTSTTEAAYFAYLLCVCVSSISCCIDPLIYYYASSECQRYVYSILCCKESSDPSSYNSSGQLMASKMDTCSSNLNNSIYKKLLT
Briefly: Displacement of [3H]haTRAP from PAR1 in human platelet membrane. The class given is cell membranes. Background: Loss of bound radioactivity is the signal in a displacement assay; it reports binding, not function.

A short description of data set [2]: AUC (0-24h) in Sprague-Dawley rat at 300 mg/kg, po after 1 day. Format: ADME, organism-based. Also on record: time < 24 hr, dose 300 mg/kg, route oral. The settings on record: plasma. In outline: (§1)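 Fed male Sprague Dawley rats, four per group, given the compound orally once daily for 10 consecutive days in 0.4% methylcellulose (100 and 300 mg/kg groups). On day 1 and day 10, plasma concentrations of parent and hydroxylated metabolites were measured at 1, 2, 4, 8, 12 and 24 h, giving AUC(0-24 h) and Cmax.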

The nature of data set [3]: AUC (0-24h) in Sprague-Dawley rat at 300 mg/kg, po after 10 days. Also on record: time < 24 hr, dose 300 mg/kg, route oral. The class given is ADME, organism-based. Particulars: plasma. The gist of the method:
as §1

Data set [4] is described as follows: Cmax in Sprague-Dawley rat at 300 mg/kg, po after 1 day. Format: ADME, organism-based. Also noted: dose 300 mg/kg, route oral. The settings on record: in vivo. The gist of the method:
as §1

The nature of data set [5]: Cmax in Sprague-Dawley rat at 300 mg/kg, po after 10 days. Particulars: in vivo. Also on record: dose 300 mg/kg, route oral. Format: ADME, organism-based. The gist of the method: as §1
Data set [6] in a line: AUC (0-6h) in rat after oral administration. Format: ADME, organism-based. Also noted: time < 6 hr, route oral. The settings on record: plasma.
Data set [7] is described as follows: Plasma concentration in cynomolgus monkey at 24 hrs. The class given is ADME, organism-based, Macaca fascicularis. The gist of the method: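 Cynomolgus monkeys were given an oral dose of 3 mg/kg in 0.4% methylcellulose. Plasma was sampled at 6 and 24 h and analysed by LC-MS/MS.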
A short description of data set [8]: AUC (0-6h) in rat at 10 mg/kg, po. The class given is ADME, organism-based. Also on record: time < 6 hr, dose 10 mg/kg, route oral. Particulars: plasma. In outline: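 Rat oral pharmacokinetics at 10 mg/kg dosed in 20% HPβCD. Plasma exposure was reported as AUC(0-6).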
A short description of data set [9]: Solubility of the compound. Format: physicochemical.
Data set [10] can be described thus: AUC (0-24h) in cynomolgus monkey at 1 mg/kg, po. The class given is ADME, organism-based, Macaca fascicularis. Also on record: time < 24 hr, dose 1 mg/kg, route oral. Particulars: plasma. In outline: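 Cynomolgus monkeys received a single oral dose of 1 mg/kg in 20% HPβCD. Blood levels were followed at various time points afterwards.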
In data set [11] the test system is Rattus norvegicus. Nature of the data set: Increase in liver to body weight ratio in Sprague-Dawley rat at 100 mg/kg, po. Format: functional. In outline: (§2)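 Ten-day enzyme induction study. Fed male Sprague Dawley rats, four per group, were dosed orally once daily at 100 or 300 mg/kg in 0.4% methylcellulose. Liver/body weight ratio, spectral cytochrome P450, and CYP1A and CYP2B levels were expressed relative to a control group.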

Data set [12] has as its system Rattus norvegicus. Nature of the data set: Increase in liver to body weight ratio in Sprague-Dawley rat at 300 mg/kg, po. The class given is functional. In outline:
as §2

The subject of data set [13] is Rattus norvegicus. Briefly: Increase in hepatic enzyme CYP2B in Sprague-Dawley rat at 300 mg/kg, po. The class given is functional. The gist of the method: as §2
For data set [14], the system named is Rattus norvegicus. Nature of the data set: Increase in hepatic enzyme CYP1A in Sprague-Dawley rat at 300 mg/kg, po. The class given is functional. In outline: as §2
Data set [15] has as its system Rattus norvegicus. Nature of the data set: Increase in hepatic enzyme CYP2B in Sprague-Dawley rat at 100 mg/kg, po. The class given is functional. In outline:
as §2

The subject of data set [16] is Rattus norvegicus. Nature of the data set: Increase in hepatic enzyme CYP1A in Sprague-Dawley rat at 100 mg/kg, po. The class given is functional. In outline: as §2

The compound `C[C@H]1OC(=O)[C@@H]2C[C@@H]3C[C@H](O)CC[C@H]3[C@H](/C=C/c3ccc(-c4cccc(F)c4)cn3)[C@H]12` came in with a concentration for half-maximal inhibition (IC50) in data set [1] of 28 nM.
Turning to `C[C@H]1OC(=O)[C@@H]2C[C@H]3[C@@H](CCC[C@@H]3O)[C@H](/C=C/c3ccc(-c4cccc(C(F)(F)F)c4)cn3)[C@H]12`, in data set [1], the IC50 is 41 nM. The compound also gave an AUC(0-t) at 24 h in data set [2] of 49000 ng·h/mL. This compound came in with an AUC at 24 h in data set [3] of 150000 ng·h/mL. In addition, the results for the Cmax in data set [4] and in [5] were 29000 ng/mL and 79000 ng/mL, respectively. Moreover, the AUC(0-t) at 6 h in [6] turned out to be 5760 ng·h/mL. In addition, the concentration at 24 h in data set [7] was 160 ng/mL.
The compound `C[C@H]1OC(=O)[C@@H]2C[C@H]3[C@@H](CCC[C@H]3O)[C@H](/C=C/c3ccc(-c4cccc(C(F)(F)F)c4)cn3)[C@H]12` gave an IC50 in data set [1] of 28 nM.
With `C[C@H]1OC(=O)[C@@H]2C[C@@H]3CC(F)(F)CC[C@H]3[C@H](/C=C/c3ccc(-c4cccc(Cl)c4)cn3)[C@H]12`, the half-maximal inhibitory concentration (IC50) in data set [1] was found to be 12 nM. This compound also had an AUC(0-t) at 6 h in [8] of 1200 ng·h/mL. The same compound displayed a solubility in data set [9] of 5 µM (≈ 2.29 µg/mL).
With `C[C@H]1OC(=O)[C@@H]2C[C@@H]3CC(=O)CC[C@H]3[C@H](/C=C/c3ccc(-c4cccc(C(F)(F)F)c4)cn3)[C@H]12`, in data set [10], the AUC(0-t) at 24 h worked out at 31 ng·h/mL.
Take `C[C@H]1OC(=O)[C@@H]2C[C@@H]3C[C@H](O)CC[C@H]3[C@H](/C=C/c3ccc(-c4ccccc4F)cn3)[C@H]12`: the IC50 in [1] was found to be 72 nM.
In the case of `C[C@H]1OC(=O)[C@@H]2C[C@@H]3CCCC[C@H]3[C@H](/C=C/c3ccc(-c4cccc(C(F)(F)F)c4)cn3)[C@H]12`, the Activity in the data set with Rattus norvegicus [11] is 10%; with Rattus norvegicus [12], 34%; in the data set with Rattus norvegicus [13] it was 21; with Rattus norvegicus [14], 3.6; in the data set on Rattus norvegicus [15], 2.5; with Rattus norvegicus [16], 1.8. Further, the AUC(0-t) at 24 h in data set [2] worked out at 35000 ng·h/mL. Further, the AUC at 24 h in data set [3] came to 21000 ng·h/mL. Besides, the Cmax in data set [4] turned out to be 29000 ng/mL; in data set [5], 17000 ng/mL.
`C[C@H]1OC(=O)[C@@H]2C[C@@H]3CC(F)(F)CC[C@H]3[C@H](/C=C/c3ccc(-c4ccccc4Cl)cn3)[C@H]12` showed a half-inhibitory concentration (IC50) in data set [1] of 11 nM.
The compound `C[C@H]1OC(=O)[C@@H]2C[C@@H]3CC(F)(F)CC[C@H]3[C@H](/C=C/c3ccc(-c4ccccc4F)cn3)[C@H]12` displayed an IC50 in data set [1] of 28 nM.
On the same count and under the same terms, the value for `C[C@H]1OC(=O)[C@@H]2C[C@@H]3CC[C@@H](O)C[C@H]3[C@H](/C=C/c3ccc(-c4cccc(C(F)(F)F)c4)cn3)[C@H]12` was 481 nM.
On the same count and under the same terms, the value for `Cc1ccc(-c2ccc(/C=C/[C@H]3[C@@H]4CC[C@@H](O)C[C@H]4C[C@H]4C(=O)O[C@H](C)[C@@H]34)nc2)cc1` was 1370 nM; that for `C[C@H]1OC(=O)[C@@H]2C[C@@H]3CC[C@H](O)C[C@H]3[C@H](/C=C/c3ccc(-c4cccc(C(F)(F)F)c4)cn3)[C@H]12` was 845 nM.

Usually IC50 stands for the concentration needed to halve the response being measured. Broadly, the AUC(0-t) is exposure summed from dosing to a finite time, without extrapolation to infinity. The AUC is the area under the concentration-time curve, a measure of exposure. As a reminder, the Cmax is the highest concentration seen after dosing. Broadly, the solubility is the concentration that dissolves in the medium under given conditions.
